# Screening results (PubChem)
# Only some compounds are listed: those with a hit (about 2.1% of all), similar ones and a draw of the others.
# CAL PDZ FP-1: human CAL PDZ-peptide interaction inhibition | purified CAL PDZ, TMR-peptide fluorescence polarization, 1 h | inhibition, % at 20 µM | actives 0.02% (n = 330,000);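 active = highest replicate inhibition of at least 40%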;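 note: plate controls were DMSO neutral control wells for no effect and unlabeled competitor peptide control wells for full effect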
#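 Material: tagged CAL PDZ domain; buffer or medium: 25 mM sodium phosphate pH 7.4, 150 mM NaCl, TCEP, IgG, Thesit; compound dosing: single point, 20 µM; schedule: 1 h incubation at room temperature before polarization reading; measured by: FP readout, S and P plane fluorescence; read-out basis: percent inhibition from loss of millipolarization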
# SR-BI HDL uptake: inhibitors of mouse SR-BI mediated HDL lipid uptake; Q61009; ldlA[mSR-BI] CHO cells, DiI-HDL uptake fluorescence, 3 h; inhibition, % at 12.5 µM; actives 0.96% (n = 320,000);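 active = mean replicate inhibition of at least 70% and a set share of replicates each scoring 70 or more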;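 note: 0% = median of neutral control wells and 100% = median of positive control wells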
# Target sequence (Q61009 whole entry, looked up): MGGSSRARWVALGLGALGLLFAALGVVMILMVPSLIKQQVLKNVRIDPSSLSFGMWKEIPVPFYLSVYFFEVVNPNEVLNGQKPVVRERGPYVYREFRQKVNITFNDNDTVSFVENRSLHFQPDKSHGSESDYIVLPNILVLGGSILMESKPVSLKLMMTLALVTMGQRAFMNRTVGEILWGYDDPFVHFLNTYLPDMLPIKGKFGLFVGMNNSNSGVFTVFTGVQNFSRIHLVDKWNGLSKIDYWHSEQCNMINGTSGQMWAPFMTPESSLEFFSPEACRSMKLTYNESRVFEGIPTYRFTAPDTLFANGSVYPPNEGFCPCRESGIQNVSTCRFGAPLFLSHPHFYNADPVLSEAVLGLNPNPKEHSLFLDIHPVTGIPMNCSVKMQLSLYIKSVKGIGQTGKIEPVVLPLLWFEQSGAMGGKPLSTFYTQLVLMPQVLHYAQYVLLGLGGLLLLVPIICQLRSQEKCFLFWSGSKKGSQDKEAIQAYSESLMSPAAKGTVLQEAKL
# ARNT-TACC3 inh: ARNT/TACC3 interaction disruption | actives 0.66% (n = 390,000) | Q9Y6A5 | AlphaScreen His-ARNT PAS-B/GST-TACC3 binding, luminescence; TACC3 fragment carries E629A point mutation | inhibition, % at 9.99 µM;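 active = mean inhibition of replicates at least 50% and at least half of replicates each reaching 50%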;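 note: 0% = complete ARNT plus TACC3 wells and 100% = ARNT alone without TACC3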
# CAL PDZ FP-2: blocks peptide binding to the human CAL PDZ domain. purified CAL PDZ, TMR-peptide fluorescence polarization, 1 h. inhibition, % at 24.9 µM. actives 0.92% (n = 300,000). Q9HD26. AID 602252;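 active = mean inhibition of at least 30% with at least half of replicates also reaching 30%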;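 note: 0% = DMSO neutral control and 100% = excess unlabeled competitor peptide PRC23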
# miR-122 sensor: inhibitors of miR-122 in Huh7 cells; Huh7 miR-122 Renilla luciferase sensor, 48 h; neutral wells = 0, positive control = 100; activation (reporter increase), % at 12.5 µM; actives 0.3% (n = 340,000);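 active = mean replicate activation score at least 90 and every replicate individually at or above 90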;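 note: higher luciferase means less miR-122 activity so hits act as miR-122 inhibitors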
# SR-BI uptake up: enhances SR-BI lipid uptake from DiI-HDL | CHO ldlA[mSR-BI] cells, DiI-HDL uptake fluorescence, 3 h; 100 = double the neutral-control signal | activation, % at 12.5 µM | actives 0.096% (n = 320,000);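 active = mean replicate activation of at least 60% and every replicate at or above 60%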;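 note: 0% = median plate neutral-control signal and 100% = twice that signal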
#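 material = CHO ldlA[mSR-BI] cells | medium = Ham's F12 with 0.5% BSA, HEPES 25 mM, pH 7.4 | reagent = fluorescent DiI-HDL, 10 µg/mL final | compound dosing = single-point compound dose | incubation = 3 h, 37 °C | measured by = bottom-read fluorescence, 550/595 nm | measure = HDL uptake via cellular fluorescence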
# Active calls of the source: *; . = no result given; [ ] = dose if it differs, or a comment.
SMILES,CAL PDZ FP-1,SR-BI HDL uptake,ARNT-TACC3 inh,CAL PDZ FP-2,miR-122 sensor,SR-BI uptake up
COCCCNC(=O)c1cc(Nc2ccc(OC)cc2OC)nc2ccccc12,2,33,2,3,2,-33
CCOc1ccccc1NC(=O)Cn1nnc(C(=O)NCCc2ccc(OCC)c(OCC)c2)c1N,-2,85*,3,-2,.,-85
COc1ccc(CNC(=O)C(c2ccco2)N(C(=O)c2csnn2)c2cccc(C)c2C)cc1 (stereo not drawn),.,-2,5,-1,97*,2
COc1ccc(S(=O)(=O)N(C)C[C@@H]2OCCCC[C@@H](C)Oc3ccc(NC(=O)c4ccccc4)cc3C(=O)N([C@H](C)CO)C[C@H]2C)cc1,.,.,-6,.,-5[16.7 µM],.
COC(=O)C[C@@H]1CC[C@H]2[C@H](COc3ccc(NS(=O)(=O)c4ccc(F)cc4)cc3C(=O)N2C)O1,.,.,-3,.,-22[16.7 µM],.
CCOc1cc(NC(=O)c2cccs2)c(OCC)cc1NC(=O)c1ccccn1,-1,68,-4,6,.,-68
CCC(=O)N(C)C[C@H]1Oc2ncc(-c3ccc(F)cc3)cc2C(=O)N([C@@H](C)CO)C[C@@H]1C,.,.,-12,.,-2[16.7 µM],.
O=C(COC(=O)/C=C/c1ccccc1[N+](=O)[O-])Nc1ccc(S(=O)(=O)N2CCOCC2)cc1,0,10,3,35*,4,-10
C/C(=N\NC(=O)c1nnn(-c2nonc2N)c1CN(C)c1ccccc1)c1ccccn1,-3,-17,48*,-3,3,17
O=S(=O)(c1cccc(-c2csc(-c3ccccc3)n2)c1)N1CCOCC1,-1,17,-5,-2,11,-17
COc1ccc2c(-c3ccc(OCCN4CCCCC4)cc3)c(-c3ccccc3OC)sc2c1,-1,5,7,32*,2,-5
Cc1ccc(-n2c(SCc3ccc(C#N)cc3)nnc2-c2ccccn2)cc1,-2,-30,0,0,-4,30
CCOc1ccccc1/C=N/NC(=O)c1ccc(Cn2cc([N+](=O)[O-])cn2)o1,-2,87*,1,-5,-6,-87
CCOC(=O)c1cc(S(=O)(=O)Nc2ccc(F)cc2F)cn1C,-2,-43,-1,-5,76,43
O=C(c1cccnc1)N1CC[C@@H]2[C@H](CO)Nc3ccc(-c4ccccc4)cc3[C@@H]21,.,.,4,.,8[16.7 µM],.
O=C(NC1CCCC1)N1CCCCN2[C@H](C1)[C@H](c1ccc(/C=C/c3ccccc3)cc1)[C@@H]2CO,.,.,18,.,-9[16.7 µM],.
O=C(COC(=O)C(CO)NS(=O)(=O)c1ccc(Br)cc1)Nc1ccc2c(c1)OCCO2 (stereo not drawn),0,-20,.,47*,1,20
O=C(CN1C(=O)COc2ccc(Cl)cc21)NCC1CCCO1 (stereo not drawn),-3,-20,-5,35*,-3,20
CCN(Cc1ccccc1)S(=O)(=O)c1ccc(C(=O)Nc2nnc(C3CC3)o2)cc1,-1,1,33,.,9,-1
C[C@@H]1CN([C@@H](C)CO)C(=O)c2cccc(NC(=O)NC3CCCCC3)c2O[C@@H]1CN(C)Cc1ccc(C(F)(F)F)cc1,.,.,1,.,8[16.7 µM],.
O=C(c1cccc(Cl)c1)N1CCC(C(=O)N2CCN(Cc3ccccc3)CC2)CC1,0,27,-5,45*,0,-27
O=C(Nc1nc2ccc(Cl)cc2s1)c1ccco1,-4,17,0,-4,116*,-17
CCCNC(=O)N(C)C[C@@H]1Oc2ncc(C#CC3(O)CCCC3)cc2C(=O)N([C@H](C)CO)C[C@@H]1C,.,.,0,.,1[16.7 µM],.
O=C(N[C@@H]1CC[C@H](CC(=O)N2CCOCC2)O[C@H]1CO)c1ccccn1,.,.,1,.,.,.
O=C(Nc1cccc(S(=O)(=O)N2CCCCC2)c1)c1ccc(OCC2CCCO2)cc1 (stereo not drawn),0,28,4,-5,-2,-28
SMILES,CAL PDZ FP-1,SR-BI HDL uptake,ARNT-TACC3 inh,CAL PDZ FP-2,miR-122 sensor,SR-BI uptake up
O=C1NCCCC1C(=O)N/N=C/c1cc([N+](=O)[O-])ccc1O (stereo not drawn),2,-17,70*,9,-5,17
CCOC(=O)[C@H]1[C@H]2COc3ccc(C)cc3[C@@H]2N2C(=O)c3ccc(Cl)cc3NC(=O)[C@@]12C,-1,-11,-2,1,-5,11
Cc1ccc(NC(=O)c2cc3cccc([N+](=O)[O-])c3[nH]2)cc1,-1,79*,2,67*,.,-79
Cc1noc(C)c1S(=O)(=O)Nc1ccc2c(c1)CC(=O)N([C@@H](C)CO)C[C@@H](C)[C@H](CN(C)CC1CCCCC1)O2,.,.,1,.,-4[16.7 µM],.
CCN(CC)c1ccc(/C=N/NC(=O)Cc2cccs2)c(O)c1,0,10,32*,-2,58,-10
COc1ccc(OCC(=O)NCCCn2ccnc2)cc1,-1,-15,22,0,.,15
Cc1ccc(S(=O)(=O)NCC[C@H]2CC[C@H](NC(=O)c3cccc(F)c3)[C@H](CO)O2)cc1,.,.,-14,.,.,.
C[C@H](CO)N1C[C@H](C)[C@@H](CN(C)Cc2cccc(F)c2)Oc2ncc(C#CC(C)(C)O)cc2C1=O,.,.,.,.,8[16.7 µM],.
S=C(NCc1ccccn1)NN=Cc1ccccn1,0,15,58*,-2,.,-15
CCOc1ccc(NC(=O)CN(C)C(=O)c2ccc3c(c2)C(=O)N(CCC(C)C)C3=O)cc1OCC,-2,78*,-2,-2,.,-78
COc1ccc(-c2nc3ccc(C(=O)NCC(OC)OC)cc3nc2-c2ccc(OC)c(OC)c2)cc1OC,-2,75*,-8,0,0,-75
C[C@@H]1CN([C@H](C)CO)C(=O)Cc2cc(NC(=O)Nc3ccc(F)cc3)ccc2O[C@H]1CN(C)S(=O)(=O)c1ccc(Cl)cc1,.,.,-7,.,5[16.7 µM],.
Cc1ccccc1CNC(=O)c1ccc2ccccc2n1,-1,-12,-8,76*,-3,12
CC(=O)NC(=S)Nc1ccc(NC(=S)NC(=O)/C=C/c2ccco2)cc1,0,42,0,-7,.,-42
CC1CCN(C(=O)Cn2nnc(-c3cccs3)n2)CC1,-2,-19,-6,1,-4,19
O=c1cc(-c2cccc(Br)c2)nc(-c2ccccc2F)o1,-4,-15,-4,-4,.,15
CCCN(CCC)C(=O)c1cc(-c2ccc3c(c2)OCO3)nc2ccccc12,-1,25,36,-2,22,-25
O=C(N/N=C/c1cn(-c2cccs2)nc1-c1ccccc1)c1ccccc1O,-5,86*,-2,-4,.,-86
CCCN(CCC)CC(C)(C)NS(=O)(=O)c1ccc(Cl)cc1,-1,-1,-8,70*,4,1
